From ChEMBL document CHEMBL1833793 (Bioorg Med Chem Lett, 2011) come the findings set out here.

In series [1] the target is T1, Neuropeptide Y receptor type 5 (Homo sapiens, UniProt Q15761).
T1 sequence (Q15761 whole entry): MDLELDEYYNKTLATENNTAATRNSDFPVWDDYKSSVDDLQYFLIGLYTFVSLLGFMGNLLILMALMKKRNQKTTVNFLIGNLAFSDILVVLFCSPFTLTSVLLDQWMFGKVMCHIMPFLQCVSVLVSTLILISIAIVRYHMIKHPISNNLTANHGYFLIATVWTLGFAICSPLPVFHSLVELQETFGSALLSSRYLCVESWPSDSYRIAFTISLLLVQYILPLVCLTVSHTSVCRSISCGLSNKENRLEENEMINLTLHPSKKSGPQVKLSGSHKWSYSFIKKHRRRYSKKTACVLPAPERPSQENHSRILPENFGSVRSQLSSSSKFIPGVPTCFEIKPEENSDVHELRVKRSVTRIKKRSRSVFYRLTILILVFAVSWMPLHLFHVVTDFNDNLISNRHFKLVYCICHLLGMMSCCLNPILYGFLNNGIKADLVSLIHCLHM
As to the kind of experiment: Antagonist activity at human NPY5 receptor assessed as calcium mobilization by FLIPR assay. Format: functional.

Series [2] addresses T2, Neuropeptide Y receptor type 2 (Homo sapiens, UniProt P49146).
T2 sequence (P49146 whole entry): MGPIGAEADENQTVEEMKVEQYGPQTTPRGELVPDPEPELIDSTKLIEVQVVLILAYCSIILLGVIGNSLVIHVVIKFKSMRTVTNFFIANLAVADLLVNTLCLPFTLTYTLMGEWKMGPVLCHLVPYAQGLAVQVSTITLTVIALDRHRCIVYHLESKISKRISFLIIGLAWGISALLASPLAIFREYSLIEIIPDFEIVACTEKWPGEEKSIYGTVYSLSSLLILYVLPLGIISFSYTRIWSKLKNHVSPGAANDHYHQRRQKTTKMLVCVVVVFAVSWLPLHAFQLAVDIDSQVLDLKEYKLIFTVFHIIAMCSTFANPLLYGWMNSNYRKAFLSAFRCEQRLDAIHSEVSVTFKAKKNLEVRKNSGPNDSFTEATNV
As to the kind of experiment: Antagonist activity at human NPY2 receptor assessed as calcium mobilization by FLIPR assay. Format: functional.

Another series concerns the target Cytochrome P450 2C19 (Homo sapiens, UniProt P33261). Briefly: Inhibition of CYP2C19. The class given is ADME.
The nature of series [3]: Plasma clearance in Sprague-Dawley rat at 1 mg/kg, iv and 2 mg/kg, po by HPLC analysis. The class given is ADME, organism-based. An outline of the steps: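 Male Sprague-Dawley rats (200–250 g, n = 2) with jugular and carotid cannulae, dosed 1 mg/kg iv and 2 mg/kg po in crossover after 24 h washout. Vehicle was 20% beta cyclodextrin, pH adjusted with methanesulfonic acid to give a solution. Automated serial blood sampling took 12 time points over 24 h. Plasma was quantified by HPLC-MS/MS, with noncompartmental analysis.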

Series [4] is described as follows: Drug uptake in brain of cPP-induced feeding rat model at 3 mg/kg, po after 4 hrs. Format: ADME, organism-based. Details: dose 3 mg/kg, route oral. The note with it: read-out: Drug uptake. Put shortly:
(§1)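 Satellite rats (n = 2/dose) sampled each week alongside the cPP feeding test; Lu-series dosed po at 3, 10 or 30 mg/kg as suspension in 20% HP-β-cyclodextrin; plasma (ng/mL) and brain tissue (ng/g) levels taken at 1, 2, 4, 6 and 24 h post-dose; mean ± SD reported.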

Series [5] in a line: Plasma concentration in cPP-induced feeding rat model at 10 mg/kg, po after 4 hrs. The class given is ADME, organism-based. Details: dose 10 mg/kg, route oral. Put shortly:
as §1

Series [6] is described as follows: Plasma concentration in cPP-induced feeding rat model at 10 mg/kg, po after 6 hrs. The class given is ADME, organism-based. Details: dose 10 mg/kg, route oral. Put shortly:
as §1

Series [7] in a line: Drug uptake in brain of cPP-induced feeding rat model at 10 mg/kg, po after 1 hr. Format: ADME, organism-based. Details: dose 10 mg/kg, route oral. As to conditions: read-out: Drug uptake. An outline of the steps:
as §1

Series [8] is described as follows: Drug uptake in brain of cPP-induced feeding rat model at 10 mg/kg, po after 6 hrs. The class given is ADME, organism-based. Also on record: dose 10 mg/kg, route oral. As to conditions: read-out: Drug uptake. Put shortly: as §1
A short description of series [9]: Plasma concentration in cPP-induced feeding rat model at 30 mg/kg, po after 4 hrs. The class given is ADME, organism-based. Details: dose 30 mg/kg, route oral. Put shortly:
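Satellite rats (n = 2/dose per week), cannulated in the lateral cerebral ventricle for the feeding study, dosed orally at 3, 10 or 30 mg/kg as a suspension in 20% HP-β-cyclodextrin. Plasma was sampled 1, 2, 4, 6 or 24 h after dosing, alongside i.c.v. cPP (0.6 nmol) feeding tests. Values are given as mean with SD.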

Series [10] can be described thus: Drug uptake in brain of cPP-induced feeding rat model at 30 mg/kg, po after 1 hr. Details: dose 30 mg/kg, route oral. As to conditions: read-out: Drug uptake. The class given is ADME, organism-based. An outline of the steps:
as §1

In the next series the test system is Brain. As to the kind of experiment: Free drug level in brain of cPP-induced feeding rat model. Format: ADME, tissue-based. The note with it: in vivo.
Series [11] in a line: Plasma clearance in mouse at 1 mg/kg, iv and 2 mg/kg, po by HPLC analysis. Format: ADME, organism-based.
The nature of series [12]: Tmax in mouse at 1 mg/kg, iv and 2 mg/kg, po by HPLC analysis. The class given is ADME, organism-based. The note with it: in vivo.

Sequence of Cytochrome P450 2C19 (P33261 whole entry): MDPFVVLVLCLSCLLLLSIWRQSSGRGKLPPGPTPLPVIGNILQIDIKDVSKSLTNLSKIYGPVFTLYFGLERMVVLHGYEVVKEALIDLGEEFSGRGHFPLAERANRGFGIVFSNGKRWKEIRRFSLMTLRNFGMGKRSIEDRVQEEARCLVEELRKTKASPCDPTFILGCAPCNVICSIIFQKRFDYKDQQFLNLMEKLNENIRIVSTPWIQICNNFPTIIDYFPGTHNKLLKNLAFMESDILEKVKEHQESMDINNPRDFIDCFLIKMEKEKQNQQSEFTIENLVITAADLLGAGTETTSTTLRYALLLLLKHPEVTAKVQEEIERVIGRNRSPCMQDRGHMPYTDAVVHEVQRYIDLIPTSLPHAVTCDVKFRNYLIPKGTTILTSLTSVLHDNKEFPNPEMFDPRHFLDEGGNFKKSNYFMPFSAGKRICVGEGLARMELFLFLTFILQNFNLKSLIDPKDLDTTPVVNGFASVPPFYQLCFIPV

In general, IC50 refers to the concentration that gives 50% inhibition. A word on the Tmax: it is the time from dosing to the highest level. `CS(=O)(=O)NC[C@H]1CC[C@H](Nc2nc3c(s2)CCSc2ccccc2-3)CC1`: the IC50 in series [1] is 1.8 nM; in series [2] it was over 1000 nM; against Cytochrome P450 2C19, over 10000 nM. For the same compound, the clearance is 18.3 mL/min/kg in series [3] and 5 mL/min/kg in series [11]. In addition, the figures for the concentration at 4 h in [4], in [5] and in [9] were 52 ng/g, 141 ng/mL and 519 ng/mL, respectively. Further, the concentration at 6 h in series [6] turned out to be 46 ng/mL; in [8], 124 ng/g. In addition, the concentration at 1 h was 179 ng/g in [7] and 288 ng/g in [10]. Also, the Drug uptake with Brain is given as 0.4 nM. Further, the Tmax in series [12] turned out to be 1.3 h.
